From ChEMBL document CHEMBL1122650, “Synthesis and central nervous system properties of 2-[(alkoxycarbonyl)amino]-4(5)-phenyl-2-imidazolines” (J Med Chem, 1984)
Activity calls are given as the source filed them. No cut-off for these calls is given here.

Test system: not listed separately
Assay: HPLC capacity factor (k')
Format: ADME
Settings: not given
With COC(=O)NC1=NC(c2ccccc2)C(C)N1 (configuration not stated) the “Log k'” value was 0.15. In the case of CC(C)OC(=O)NC1=NC(c2ccccc2F)CN1C (configuration not stated), the “Log k'” value is reported as 0.77. With COC(=O)NC1=NC(c2ccc(Cl)cc2)CN1C (configuration not stated) the “Log k'” value was 0.54. For CCOC(=O)NC1=NC(c2cccc(F)c2)CN1C (configuration not stated), the “Log k'” value was 0.51. For COC(=O)NC1=NC(c2ccc(CO)cc2)CN1C (configuration not stated), the “Log k'” value was -0.76. In the case of CCOC(=O)NC1=NC(c2ccc(CO)cc2)CN1C (configuration not stated), the “Log k'” value is reported as -0.29. In the case of COC(=O)NC1=NC(c2ccccc2)CN1C (configuration not stated), the “Log k'” value is reported as 0.06. In the case of COC(=O)NC1=NC(c2cccc(C)c2)CN1 (configuration not stated), the “Log k'” value is reported as 0.26.

Test system: Mus musculus
Assay: Compound was evaluated in vivo for reserpine hypothermia after oral administration in mouse.
Format: functional
Settings: not given
Method in brief: (§1)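 Male HLa (ICR) BR mice, 18-24 g, in groups of eight; reserpine 5 mg/kg ip given 2 h before oral test compound as aqueous solution. Rectal temperature taken hourly; 1-4-h hypothermia assessed by analysis of variance.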
COC(=O)NC1=NC(c2cccc(C)c2)CN1 (configuration not stated) showed an ED50 of 51 mg/kg.

Test system: Mus musculus
Assay: Evaluated in vivo for reserpine hypothermia after oral administration in mouse. Minimum active dose was reported; Inactive
Format: functional, organism-based
Settings: not given
Method in brief: as §1
In the case of CCOC(=O)NC1=NC(c2cccc(F)c2)CN1C (configuration not stated), the ED50 is reported as “inactive”. With COC(=O)NC1=NC(c2ccc(CO)cc2)CN1C (configuration not stated) the ED50 was “inactive”.

Test system: Mus musculus
Assay: Compound was evaluated in vivo for reserpine hypothermia after oral administration in mouse. Minimum active dose was reported; Inactive
Format: functional, organism-based
Settings: not given
Method in brief: as §1
With COC(=O)NC1=NC(c2ccc(Cl)cc2)CN1C (configuration not stated) the ED50 was “inactive”.

Organism: Mus musculus
Assay: Mouse behavior activity was determined; Depressant-Stimulant.
Format: functional, organism-based
Settings: not given
Method in brief: (§2)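 Male Simonsen (ICR) fBR mice, 18-24 g, groups of three, given 3, 10, 30, 100, 300 or 1000 mg/kg ip as aqueous solution and observed for behavioral profile; deaths followed up to 7 days.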
In the case of CC(C)OC(=O)NC1=NC(c2ccccc2F)CN1C (configuration not stated), the Mouse behavior activity is reported as “Depressant-Stimulant”.

Organism: Mus musculus
Assay: Mouse behavior activity was determined; Inactive
Format: functional, organism-based
Settings: not given
Method in brief: as §2
With COC(=O)NC1=NC(c2ccc(CO)cc2)CN1C (configuration not stated) the Mouse behavior activity was “inactive”. In the case of CCOC(=O)NC1=NC(c2ccc(CO)cc2)CN1C (configuration not stated), the Mouse behavior activity is reported as “inactive”.

Organism: Mus musculus
Assay: Mouse behavior activity was determined; Stimulant Weak
Format: functional, organism-based
Settings: not given
Method in brief: as §2
In the case of COC(=O)NC1=NC(c2ccccc2)C(C)N1 (configuration not stated), the Mouse behavior activity is reported as “Stimulant Weak”.

Organism: Mus musculus
Assay: Mouse behavior activity was determined;D= Depressant
Format: functional, organism-based
Settings: not given
Method in brief: as §2
In the case of COC(=O)NC1=NC(c2ccc(Cl)cc2)CN1C (configuration not stated), the Mouse behavior activity is reported as “Depressant”.

Organism: Mus musculus
Assay: Mouse behavior activity was determined;D= Depressant.
Format: functional, organism-based
Settings: not given
In the case of COC(=O)NC1=NC(c2cccc(C)c2)CN1 (configuration not stated), the Mouse behavior activity is reported as “Depressant”.

Organism: Mus musculus
Assay: Compound was evaluated for antagonism of reserpine induced hypothermia.
Format: functional
Settings: not given
Method in brief: as §1
With CCOC(=O)NC1=NC(c2cccc(F)c2)CN1C (configuration not stated) the HYPO was <0.5 mg/kg.

Organism: Mus musculus
Assay: Compound was evaluated for antagonism of reserpine induced hypothermia;. 5-2.5 excessive variability.
Format: functional, organism-based
Settings: not given
Method in brief: as §1
In the case of COC(=O)NC1=NC(c2cccc(C)c2)CN1 (configuration not stated), the HYPO is reported as “excessive variability”.

Organism: Mus musculus
Assay: Compound was evaluated for maximal electroshock antagonism (MES) against mice
Format: functional
Settings: not given
Method in brief: (§3)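 Male HLa (ICR) BR mice, groups of eight to ten, dosed ip (aqueous solution) 15 min before transcorneal electroshock (50 mA, 0.2 s). End point: abolition of tonic hind-limb extension; quantal ED50 by Litchfield-Wilcoxon.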
Compound COC(=O)NC1=NC(c2ccccc2)C(C)N1 (configuration not stated) has an ED50 of 90 mg/kg. Work on CC(C)OC(=O)NC1=NC(c2ccccc2F)CN1C (configuration not stated) yielded an ED50 of 23 mg/kg. COC(=O)NC1=NC(c2ccc(Cl)cc2)CN1C (configuration not stated) showed an ED50 of 66 mg/kg. COC(=O)NC1=NC(c2ccccc2)CN1C (configuration not stated) gave an ED50 of 107 mg/kg. COC(=O)NC1=NC(c2cccc(C)c2)CN1 (configuration not stated) showed an ED50 of 100 mg/kg.

Organism: Mus musculus
Assay: Compound was evaluated for maximal electroshock antagonism (MES) against mice; Inactive
Format: functional, organism-based
Settings: not given
Method in brief: as §3
For COC(=O)NC1=NC(c2ccc(CO)cc2)CN1C (configuration not stated), the ED50 was “inactive”. In the case of CCOC(=O)NC1=NC(c2ccc(CO)cc2)CN1C (configuration not stated), the ED50 is reported as “inactive”.

Test system: Mus musculus
Assay: Compound was evaluated for maximal electroshock antagonism (MES) against mice; Inactive at 30 mg/kg
Format: functional, organism-based
Parameters: dose 30 mg/kg
Settings: not given
Method in brief: as §3
For CCOC(=O)NC1=NC(c2cccc(F)c2)CN1C (configuration not stated), the ED50 was “inactive”.

Test system: Mus musculus
Assay: Compound was evaluated in vivo for reserpine hypothermia after oral administration in mouse. Minimum active dose was reported; rigidity was potentiated by compound.
Format: functional, organism-based
Settings: not given
Method in brief: as §1
With COC(=O)NC1=NC(c2ccccc2)CN1C (configuration not stated) the P was “rigidity was potentiated by compound”.

Organism: Mus musculus
Assay: Righting ability was determined in mice after rapid rolling (aroused)
Format: functional
Settings: not given
Method in brief: (§4)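 Male Simonsen (ICR) fBR mice, 18-24 g, groups of ten, dosed with aqueous compound. Righting ability checked before (unaroused) and after (aroused) rapid rolling in the hand; ED50 by Litchfield-Wilcoxon method.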
In the case of COC(=O)NC1=NC(c2cccc(C)c2)CN1 (configuration not stated), the Loss of righting reflex is reported as 157 mg/kg.

Organism: Mus musculus
Assay: Righting ability was determined in mice […] rapid rolling (aroused)
Format: functional
Settings: not given
Method in brief: as §4
Compound CC(C)OC(=O)NC1=NC(c2ccccc2F)CN1C (configuration not stated) has a Loss of righting reflex of 55 mg/kg.

Organism: Mus musculus
Assay: Righting ability was determined in mice before rapid rolling (unaroused)
Format: functional
Settings: not given
Method in brief: as §4
With CC(C)OC(=O)NC1=NC(c2ccccc2F)CN1C (configuration not stated) the Loss of righting reflex was 11 mg/kg. COC(=O)NC1=NC(c2cccc(C)c2)CN1 (configuration not stated) showed a Loss of righting reflex of 100 mg/kg.

Organism: Mus musculus
Assay: Mouse behavior activity was determined; S-D=Stimulant-Depressant
Format: functional, organism-based
Settings: not given
Method in brief: as §2
With COC(=O)NC1=NC(c2ccccc2)CN1C (configuration not stated) the Mouse behavior activity was “Stimulant-Depressant”.

Organism: Mus musculus
Assay: Evaluated for antagonism of reserpine induced hypothermia
Format: functional
Settings: not given
Method in brief: as §1
In the case of COC(=O)NC1=NC(c2ccc(CO)cc2)CN1C (configuration not stated), the HYPO is reported as <0.5 mg/kg.

Test system: not listed separately
Assay: Lethal dose in mouse, in groups of ten
Format: toxicity, organism-based
Settings: in vivo
Compound COC(=O)NC1=NC(c2ccccc2)C(C)N1 (configuration not stated) has an LD50 of 200 mg/kg. Work on CC(C)OC(=O)NC1=NC(c2ccccc2F)CN1C (configuration not stated) yielded an LD50 of 700 mg/kg. COC(=O)NC1=NC(c2ccc(Cl)cc2)CN1C (configuration not stated) showed an LD50 of 200 mg/kg. For COC(=O)NC1=NC(c2ccc(CO)cc2)CN1C (configuration not stated), the LD50 was > 1000 mg/kg. For CCOC(=O)NC1=NC(c2ccc(CO)cc2)CN1C (configuration not stated), the LD50 was 500 mg/kg. With COC(=O)NC1=NC(c2ccccc2)CN1C (configuration not stated) the LD50 was 200 mg/kg. Work on COC(=O)NC1=NC(c2cccc(C)c2)CN1 (configuration not stated) yielded an LD50 of 500 mg/kg.
